Measurements taken from ChEMBL document CHEMBL1142890, “Structure-antibacterial activity of arylcarbonyl- and arylsulfonyl-piperazine 5-triazolylmethyl oxazolidinones” (2007).
In brackets after ≈: the same amount, converted by molar mass.

Key:
Staphylococcus aureus [1] = assay: Antimicrobial activity against Staphylococcus aureus ATCC 25923 by agar dilution method
Staphylococcus aureus [2] = assay: Antimicrobial activity against Staphylococcus aureus ATCC 25922 in presence of 50% human plasma […]; type: functional; conditions: ATCC 25923, Plasma, in the assay text read “ATCC 25923” for “ATCC 25922”
Outline: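 S. aureus ATCC 25923 tested in Mueller–Hinton broth supplemented with 50% human plasma. Test compounds dissolved in 20% water in DMSO. Inoculum 10⁷ CFU/ml, incubated 35 °C for 18 h. MIC was the lowest concentration completely inhibiting growth.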

Escherichia coli = assay: Antimicrobial activity against Escherichia coli ATCC 25922; type: functional
Staphylococcus [3] = assay: Antimicrobial activity against methicillin-susceptible coagulase-negative staphylococcus by agar dilution method; type: functional
Outline: (§1)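 Agar dilution per CLSI on Mueller-Hinton agar, test agents at 0.12 to 8 µg/ml; test compounds dissolved in 20% water in DMSO, linezolid in 40% water in ethanol, vancomycin in water. Clinical isolates inoculated at final 10^7 CFU/ml, incubated 35 °C for 18 h. MIC = lowest concentration completely inhibiting growth; reported as range across isolates.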

Staphylococcus aureus [4] = assay: Antimicrobial activity against methicillin-resistant Staphylococcus aureus by agar dilution method; type: functional
Outline: as §1

Enterococcus [5] = assay: Antimicrobial activity against vancomycin-sensitive Enterococcus by agar dilution method; type: functional
Outline: as §1

Staphylococcus aureus [6] = assay: Antimicrobial activity against methicillin-susceptible Staphylococcus aureus by agar dilution method; type: functional
Outline: as §1

Haemophilus influenzae = assay: Antimicrobial activity against Haemophilus influenzae; type: functional
Moraxella catarrhalis = assay: Antimicrobial activity against Moraxella catarrhalis; type: functional
Streptococcus pneumoniae = assay: Antimicrobial activity against Streptococcus pneumoniae by agar dilution method; type: functional
Outline: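 Agar dilution per CLSI on Mueller–Hinton agar holding drug dilutions from 0.12 to 8 µg/ml. Staphylococci and enterococci tested on plain MH agar, S. pneumoniae on MH agar with 5% sheep blood. Test compounds dissolved in 20% water in DMSO. Inoculum 10⁷ CFU/ml, incubated 35 °C for 18 h. MIC was the lowest concentration giving complete growth inhibition.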

Enterococcus [7] = assay: Antimicrobial activity against vancomycin-resistant Enterococcus by agar dilution method; type: functional
Outline: as §1

Staphylococcus [8] = assay: Antimicrobial activity against methicillin-resistant coagulase-negative Staphylococcus by agar dilution method; type: functional
Outline: as §1

O=C1O[C@@H](Cn2ccnn2)CN1c1ccc(N2CCN(S(=O)(=O)c3cccs3)CC2)c(F)c1
MIC (Staphylococcus aureus [1]): 1 mg/L (≈ 2.03 µM) | MIC (Staphylococcus aureus [2]): > 8 mg/L | MIC (Escherichia coli): ≥ 8 mg/L | MIC (Staphylococcus [3]): 0.5 mg/L (≈ 1.02 µM) | MIC (Staphylococcus aureus [4]): 0.5 mg/L (≈ 1.02 µM) | MIC (Enterococcus [5]): 0.5 mg/L (≈ 1.02 µM) | MIC (Staphylococcus aureus [6]): 0.5 mg/L (≈ 1.02 µM) | MIC (Haemophilus influenzae): ≥ 8 mg/L | MIC (Moraxella catarrhalis): ≥ 8 mg/L | MIC (Streptococcus pneumoniae): 1 mg/L (≈ 2.03 µM) | MIC (Enterococcus [7]): 0.5 mg/L (≈ 1.02 µM) | MIC (Staphylococcus [8]): 0.5 mg/L (≈ 1.02 µM)

O=C(c1ccccc1Cl)N1CCN(c2ccc(N3C[C@H](Cn4ccnn4)OC3=O)cc2F)CC1
MIC (Staphylococcus aureus [1]): 1 mg/L (≈ 2.06 µM) | MIC (Staphylococcus aureus [2]): 8 mg/L | MIC (Escherichia coli): ≥ 8 mg/L | MIC (Staphylococcus [3]): 0.5 mg/L (≈ 1.03 µM) | MIC (Staphylococcus aureus [4]): 0.5 mg/L (≈ 1.03 µM) | MIC (Enterococcus [5]): 0.5 mg/L (≈ 1.03 µM) | MIC (Staphylococcus aureus [6]): 0.5 mg/L (≈ 1.03 µM) | MIC (Haemophilus influenzae): ≥ 8 mg/L | MIC (Moraxella catarrhalis): ≥ 8 mg/L | MIC (Streptococcus pneumoniae): 4 mg/L (≈ 8.25 µM) | MIC (Enterococcus [7]): 0.5 mg/L (≈ 1.03 µM) | MIC (Staphylococcus [8]): 0.5 mg/L (≈ 1.03 µM)

O=C(c1ccc(Cl)cc1)N1CCN(c2ccc(N3C[C@H](Cn4ccnn4)OC3=O)cc2F)CC1
MIC (Staphylococcus aureus [1]): 0.5 mg/L (≈ 1.03 µM) | MIC (Staphylococcus aureus [2]): 8 mg/L | MIC (Escherichia coli): ≥ 8 mg/L | MIC (Staphylococcus [3]): 0.12 mg/L (≈ 0.247 µM) | MIC (Staphylococcus aureus [4]): 0.25 mg/L (≈ 0.516 µM) | MIC (Enterococcus [5]): 0.5 mg/L (≈ 1.03 µM) | MIC (Staphylococcus aureus [6]): 0.25 mg/L (≈ 0.516 µM) | MIC (Haemophilus influenzae): ≥ 8 mg/L | MIC (Moraxella catarrhalis): ≥ 8 mg/L | MIC (Streptococcus pneumoniae): 1 mg/L (≈ 2.06 µM) | MIC (Enterococcus [7]): 0.5 mg/L (≈ 1.03 µM) | MIC (Staphylococcus [8]): 0.12 mg/L (≈ 0.247 µM)

O=C(c1ccccc1F)N1CCN(c2ccc(N3C[C@H](Cn4ccnn4)OC3=O)cc2F)CC1
MIC (Staphylococcus aureus [1]): 0.5 mg/L (≈ 1.07 µM) | MIC (Staphylococcus aureus [2]): 8 mg/L | MIC (Escherichia coli): ≥ 8 mg/L | MIC (Staphylococcus [3]): 0.25 mg/L (≈ 0.534 µM) | MIC (Staphylococcus aureus [4]): 0.25 mg/L (≈ 0.534 µM) | MIC (Enterococcus [5]): 0.5 mg/L (≈ 1.07 µM) | MIC (Staphylococcus aureus [6]): 0.25 mg/L (≈ 0.534 µM) | MIC (Haemophilus influenzae): ≥ 8 mg/L | MIC (Moraxella catarrhalis): ≥ 8 mg/L | MIC (Streptococcus pneumoniae): 1 mg/L (≈ 2.13 µM) | MIC (Enterococcus [7]): 0.5 mg/L (≈ 1.07 µM) | MIC (Staphylococcus [8]): 0.25 mg/L (≈ 0.534 µM)

O=C(c1ccc(F)cc1)N1CCN(c2ccc(N3C[C@H](Cn4ccnn4)OC3=O)cc2F)CC1
MIC (Staphylococcus aureus [1]): 1 mg/L (≈ 2.13 µM) | MIC (Staphylococcus aureus [2]): 4 mg/L | MIC (Escherichia coli): ≥ 8 mg/L | MIC (Staphylococcus [3]): 0.5 mg/L (≈ 1.07 µM) | MIC (Staphylococcus aureus [4]): 0.5 mg/L (≈ 1.07 µM) | MIC (Enterococcus [5]): 1 mg/L (≈ 2.13 µM) | MIC (Staphylococcus aureus [6]): 0.5 mg/L (≈ 1.07 µM) | MIC (Haemophilus influenzae): ≥ 8 mg/L | MIC (Moraxella catarrhalis): ≥ 8 mg/L | MIC (Streptococcus pneumoniae): 0.5 mg/L (≈ 1.07 µM) | MIC (Enterococcus [7]): 0.5 mg/L (≈ 1.07 µM) | MIC (Staphylococcus [8]): 0.5 mg/L (≈ 1.07 µM)

O=C(c1ccccc1[N+](=O)[O-])N1CCN(c2ccc(N3C[C@H](Cn4ccnn4)OC3=O)cc2F)CC1
MIC (Staphylococcus aureus [1]): 2 mg/L (≈ 4.04 µM) | MIC (Staphylococcus aureus [2]): 2 mg/L | MIC (Escherichia coli): ≥ 8 mg/L | MIC (Staphylococcus [3]): 1 mg/L (≈ 2.02 µM) | MIC (Staphylococcus aureus [4]): 0.5 mg/L (≈ 1.01 µM) | MIC (Enterococcus [5]): 2 mg/L (≈ 4.04 µM) | MIC (Staphylococcus aureus [6]): 1 mg/L (≈ 2.02 µM) | MIC (Haemophilus influenzae): ≥ 8 mg/L | MIC (Moraxella catarrhalis): ≥ 8 mg/L | MIC (Streptococcus pneumoniae): 0.5 mg/L (≈ 1.01 µM) | MIC (Enterococcus [7]): 1 mg/L (≈ 2.02 µM) | MIC (Staphylococcus [8]): 1 mg/L (≈ 2.02 µM)

O=C(c1cccc([N+](=O)[O-])c1)N1CCN(c2ccc(N3C[C@H](Cn4ccnn4)OC3=O)cc2F)CC1
MIC (Staphylococcus aureus [1]): 2 mg/L (≈ 4.04 µM) | MIC (Staphylococcus aureus [2]): 2 mg/L | MIC (Escherichia coli): ≥ 8 mg/L | MIC (Staphylococcus [3]): 0.5 mg/L (≈ 1.01 µM) | MIC (Staphylococcus aureus [4]): 0.25 mg/L (≈ 0.505 µM) | MIC (Enterococcus [5]): 0.5 mg/L (≈ 1.01 µM) | MIC (Staphylococcus aureus [6]): 0.25 mg/L (≈ 0.505 µM) | MIC (Haemophilus influenzae): ≥ 8 mg/L | MIC (Moraxella catarrhalis): ≥ 8 mg/L | MIC (Streptococcus pneumoniae): 0.25 mg/L (≈ 0.505 µM) | MIC (Enterococcus [7]): 0.5 mg/L (≈ 1.01 µM) | MIC (Staphylococcus [8]): 0.25 mg/L (≈ 0.505 µM)

Cc1ccccc1C(=O)N1CCN(c2ccc(N3C[C@H](Cn4ccnn4)OC3=O)cc2F)CC1
MIC (Staphylococcus aureus [1]): 2 mg/L (≈ 4.31 µM) | MIC (Staphylococcus aureus [2]): 8 mg/L | MIC (Escherichia coli): ≥ 8 mg/L | MIC (Staphylococcus [3]): 0.5 mg/L (≈ 1.08 µM) | MIC (Staphylococcus aureus [4]): 0.5 mg/L (≈ 1.08 µM) | MIC (Enterococcus [5]): 1 mg/L (≈ 2.15 µM) | MIC (Staphylococcus aureus [6]): 0.5 mg/L (≈ 1.08 µM) | MIC (Haemophilus influenzae): ≥ 8 mg/L | MIC (Moraxella catarrhalis): ≥ 8 mg/L | MIC (Streptococcus pneumoniae): 1 mg/L (≈ 2.15 µM) | MIC (Enterococcus [7]): 1 mg/L (≈ 2.15 µM) | MIC (Staphylococcus [8]): 0.5 mg/L (≈ 1.08 µM)

O=C(c1cccc(F)c1)N1CCN(c2ccc(N3C[C@H](Cn4ccnn4)OC3=O)cc2F)CC1
MIC (Staphylococcus aureus [1]): 1 mg/L (≈ 2.13 µM) | MIC (Staphylococcus aureus [2]): 4 mg/L | MIC (Escherichia coli): ≥ 8 mg/L | MIC (Staphylococcus [3]): 0.5 mg/L (≈ 1.07 µM) | MIC (Staphylococcus aureus [4]): 0.25 mg/L (≈ 0.534 µM) | MIC (Enterococcus [5]): 0.5 mg/L (≈ 1.07 µM) | MIC (Staphylococcus aureus [6]): 0.25 mg/L (≈ 0.534 µM) | MIC (Haemophilus influenzae): ≥ 8 mg/L | MIC (Moraxella catarrhalis): ≥ 8 mg/L | MIC (Streptococcus pneumoniae): 0.5 mg/L (≈ 1.07 µM) | MIC (Enterococcus [7]): 0.5 mg/L (≈ 1.07 µM) | MIC (Staphylococcus [8]): 0.5 mg/L (≈ 1.07 µM)

O=C(c1ccc([N+](=O)[O-])cc1)N1CCN(c2ccc(N3C[C@H](Cn4ccnn4)OC3=O)cc2F)CC1
MIC (Staphylococcus aureus [1]): 2 mg/L (≈ 4.04 µM) | MIC (Staphylococcus aureus [2]): 4 mg/L | MIC (Escherichia coli): ≥ 8 mg/L | MIC (Staphylococcus [3]): 1 mg/L (≈ 2.02 µM) | MIC (Staphylococcus aureus [4]): 1 mg/L (≈ 2.02 µM) | MIC (Enterococcus [5]): 2 mg/L (≈ 4.04 µM) | MIC (Staphylococcus aureus [6]): 2 mg/L (≈ 4.04 µM) | MIC (Haemophilus influenzae): ≥ 8 mg/L | MIC (Moraxella catarrhalis): ≥ 8 mg/L | MIC (Streptococcus pneumoniae): 1 mg/L (≈ 2.02 µM) | MIC (Enterococcus [7]): 2 mg/L (≈ 4.04 µM) | MIC (Staphylococcus [8]): 1 mg/L (≈ 2.02 µM)

O=C1O[C@@H](Cn2ccnn2)CN1c1ccc(N2CCN(S(=O)(=O)c3ccccc3)CC2)c(F)c1
MIC (Staphylococcus aureus [1]): 2 mg/L (≈ 4.11 µM) | MIC (Staphylococcus aureus [2]): 8 mg/L | MIC (Escherichia coli): ≥ 8 mg/L | MIC (Staphylococcus [3]): 0.5 mg/L (≈ 1.03 µM) | MIC (Staphylococcus aureus [4]): 0.5 mg/L (≈ 1.03 µM) | MIC (Enterococcus [5]): 2 mg/L (≈ 4.11 µM) | MIC (Staphylococcus aureus [6]): 0.5 mg/L (≈ 1.03 µM) | MIC (Haemophilus influenzae): ≥ 8 mg/L | MIC (Moraxella catarrhalis): ≥ 8 mg/L | MIC (Streptococcus pneumoniae): 1 mg/L (≈ 2.06 µM) | MIC (Enterococcus [7]): 0.5 mg/L (≈ 1.03 µM) | MIC (Staphylococcus [8]): 0.5 mg/L (≈ 1.03 µM)

O=C(Cc1ccccc1)N1CCN(c2ccc(N3C[C@H](Cn4ccnn4)OC3=O)cc2F)CC1
MIC (Staphylococcus aureus [1]): 2 mg/L (≈ 4.31 µM) | MIC (Staphylococcus aureus [2]): 4 mg/L | MIC (Escherichia coli): ≥ 8 mg/L | MIC (Staphylococcus [3]): 0.5 mg/L (≈ 1.08 µM) | MIC (Staphylococcus aureus [4]): 0.5 mg/L (≈ 1.08 µM) | MIC (Enterococcus [5]): 0.5 mg/L (≈ 1.08 µM) | MIC (Staphylococcus aureus [6]): 0.5 mg/L (≈ 1.08 µM) | MIC (Haemophilus influenzae): ≥ 8 mg/L | MIC (Moraxella catarrhalis): ≥ 8 mg/L | MIC (Streptococcus pneumoniae): 0.5 mg/L (≈ 1.08 µM) | MIC (Enterococcus [7]): 1 mg/L (≈ 2.15 µM) | MIC (Staphylococcus [8]): 0.5 mg/L (≈ 1.08 µM)
